Calls of active or inactive are those of the source. No cut-off for these calls is given here.
Tests used:
[1] = system: Leishmania amazonensis; experiment: Leishmanicidal activity against Leishmania amazonensis promastigote form at 100 ug/mL; format: functional
Outline: (§1)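 Promastigotes grown at 28°C in Schneider's medium with 20% FCS, seeded at 10^7 parasites/mL; compound dissolved in minimal DMSO or Tween 80 and diluted in Schneider's medium to a final 100 µg/mL. After 72 h at 28°C, parasites examined by inverted microscopy and compared with compound-free control.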

[2] = system: Leishmania braziliensis; experiment: Leishmanicidal activity against Leishmania braziliensis promastigote form at 100 ug/mL; format: functional; outline: as §1
[3] = system: Leishmania infantum; experiment: Leishmanicidal activity against Leishmania infantum promastigote form at 100 ug/mL; format: functional; outline: as §1
[4] = system: Trypanosoma cruzi; experiment: Antitrypanosomatid activity against Trypanosoma cruzi Tulahuen 2 epimastigote form at 100 uM; format: functional; details: read-out: GI
Outline: (§2)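 Tulahuen 2 epimastigotes in BHI-tryptose plus 5% FCS at 28°C, inoculated at 1×10^6 cells/mL with compound (25 or 100 µM) from DMSO stock, final DMSO ≤0.4%. Growth over 5 days followed by A600; %GI computed from day-0 and day-5 absorbances of treated vs compound-free control cultures; mean of three experiments.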

[5] = system: Trypanosoma cruzi; experiment: Antitrypanosomatid activity against Trypanosoma cruzi Tulahuen 2 epimastigote form at 25 uM; format: functional; details: read-out: GI; outline: as §2
[6] = system: Trypanosoma cruzi; experiment: Trypanocidal activity against Trypanosoma cruzi CL Brener trypomastigote form in mouse blood at 250 ug/mL; format: functional
Outline: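 Trypomastigotes taken from infected mouse blood; compound in DMSO diluted with PBS to 250 µg/mL, mixed with blood containing 10^6 parasites at 90/10 ratio, incubated 24 h at 4°C. Parasites counted by the Brener method under microscope; gentian violet positive and PBS negative controls.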

[7] = system: Trypanosoma cruzi; experiment: Antitrypanosomatid activity against Trypanosoma cruzi Y epimastigote form; format: functional, organism-based
Outline: (§3)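 Epimastigotes grown at 28°C in BHI-tryptose with 5% fetal calf serum; 5-day stationary-phase cells inoculated at 1×10^6 cells/mL with compound added from DMSO stock (final DMSO ≤0.4%; control contains 0.4% DMSO). Growth followed by A600; at day 5 absorbance related to control across increasing concentrations; IC50 taken as concentration reducing absorbance ratio to 50%.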

[8] = system: J774; experiment: Cytotoxicity against mouse J774 macrophage at 40 uM; format: functional
Outline: (§4)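 J774 macrophages in RPMI 1640 with 20% heat-inactivated FCS, attached 24 h at 37°C in 5% CO2, then exposed to compound for 48 h. Washed, MTT 0.4 mg/mL 60 min at 37°C, formazan dissolved in DMSO, OD595 read. Each concentration in triplicate with six growth controls; %cytotoxicity corrected for compound-in-medium and medium-only blanks.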

[9] = system: J774; experiment: Cytotoxicity against mouse J774 macrophage at 400 uM; format: functional; outline: as §4
[10] = system: Trypanosoma cruzi; experiment: Antitrypanosomatid activity against Trypanosoma cruzi Tulahuen 2 epimastigote form; format: functional, organism-based; outline: as §3
[11] = system: Trypanosoma cruzi; experiment: Antitrypanosomatid activity against Trypanosoma cruzi CL Brener epimastigote form; format: functional, organism-based; outline: as §3
[12] = system: Trypanosoma cruzi; experiment: Activity against Trypanosoma cruzi in BALB/c mouse at 30 mg/kg/day after 60 days; format: functional, organism-based
Outline: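 Male BALB/c mice (30 days old, 25-30 g) infected i.p. with 10^3 blood trypomastigotes; oral dosing began 10 days post-infection, 30 mg/kg/day as aqueous PBS solution for 10 days; groups of eight, PBS control group of 10. Mortality recorded daily, parasitemia weekly; anti-T. cruzi antibodies measured serologically (absorbance) at 30 and 60 days post-infection, groups compared by Wilcoxon test.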

[13] = system: J774; experiment: Cytotoxicity against mouse J774 macrophage at 4 uM; format: functional, cell-based; outline: as §4

Row | Structure (SMILES) | Activity [1] | Activity [2] | Activity [3] | inhibition of growth at 100 µM [4] | inhibition of growth at 25 µM [5] | Activity [6] | further results
1 | N=C(N)c1ccc(OCCCCCOc2ccc(C(=N)N)cc2)cc1 [PENTAMIDINE] | 100% | 100% | 100% |  |  |  | 
2 | CCOC(=O)COn1c(C)[n+]([O-])c2cc(C)ccc21 |  |  |  | 15% | 25% |  | 
3 | CN(C)c1ccc(C(=C2C=CC(=[N+](C)C)C=C2)c2ccc(N(C)C)cc2)cc1.[Cl-] [GENTIAN VIOLET] |  |  |  |  |  | 100% | 
4 | CCCCCCNC(=O)N/N=C/c1ccc2c(c1)=[N+]([O-])C(C)(C)[N+]=2[O-] |  |  |  |  | 69% |  | 
5 | Cc1ccc2c(c1)[n+]([O-])c(C)n2O | inactive | inactive | inactive | 0% | 0% | 0% | 
6 | COc1ccc2c(c1)=[N+]([O-])C(C)(C)[N+]=2[O-] | 70% | 70% | inactive |  | 52% | 34% | IC50 [7]: 17 µM; Activity [8]: < 50%; Activity [9]: Toxic; IC50 [10]: 28.5 µM; IC50 [11]: 25 µM
7 | CCCCOC(=O)c1[nH]c2ccc([N+](=O)[O-])cc2[n+]1[O-] |  |  |  |  |  | 0% | 
8 | CCOC(=O)c1[nH]c2ccc([N+](=O)[O-])cc2[n+]1[O-] | inactive | inactive | inactive |  |  | 0% | 
9 | CCCCCOn1c(C)[n+]([O-])c2ccccc21 |  |  |  | 57% | 0% |  | 
10 | O=[N+]([O-])c1ccc2c(c1)[n+]([O-])c1n2CCC1 |  |  |  |  | 0% |  | 
11 | O=[N+]([O-])c1ccc2c(c1)[n+]([O-])c1n2CCSC1 |  |  |  |  | 0% |  | 
12 | CC1(C)[N+]([O-])=c2ccccc2=[N+]1[O-] | 100% | 100% | 100% |  | 87% | 10% | IC50 [7]: 14 µM; Activity [8]: < 50%; Activity [9]: Toxic; IC50 [10]: 4.3 µM; IC50 [11]: 9 µM
13 | O=[N+]([O-])c1ccc2c(c1)[n+]([O-])c1n2CCOC1 |  |  |  |  | 0% |  | 
14 | Cc1n(O)c2ccc(Cl)cc2[n+]1[O-] |  |  |  | 8% | 0% |  | 
15 | COc1ccc2c(c1)[n+]([O-])c(C)n2O | inactive | inactive | inactive | 24% | 0% | 23% | 
16 | O=[N+]([O-])c1ccc2c(c1)[n+]([O-])c1n2CCCC1 |  |  |  |  | 0% |  | 
17 | Cc1ccc2c(c1)=[N+]([O-])C(C)(C)[N+]=2[O-] | 70% | 70% | 70% |  | 85% | 0% | IC50 [7]: 13 µM; Activity [8]: < 50%; Activity [9]: Toxic; IC50 [10]: 5.1 µM; IC50 [11]: 13.5 µM
18 | CC1CS(=O)(=O)CCN1/N=C/c1ccc([N+](=O)[O-])o1 (stereo not drawn) [NIFURTIMOX] |  |  |  |  | 93% |  | 
19 | Cc1n(O)c2ccc(/C=C/c3ccccc3)cc2[n+]1[O-] |  |  |  | 15% | 19% |  | 
20 | CCOC(=O)COn1c(C)[n+]([O-])c2cc(/C=C/c3ccccc3)ccc21 |  |  |  | 11% | 8% |  | 
21 | Cc1n(O)c2ccccc2[n+]1[O-] | inactive | 70% | inactive | 0% | 0% | 0% | 
22 | CC1(C)[N+]([O-])=c2ccc(Br)cc2=[N+]1[O-] |  |  |  |  | 77% |  | IC50 [7]: 13.8 µM; Activity [8]: < 50%; Activity [9]: Toxic; IC50 [10]: 8.3 µM; IC50 [11]: 12 µM
23 | Cc1n(O)c2ccc(Br)cc2[n+]1[O-] |  |  |  | 18% | 0% |  | 
24 | O=C(Cn1ccnc1[N+](=O)[O-])NCc1ccccc1 [BENZNIDAZOLE] |  |  |  |  | 92% |  | IC50 [10]: 8.5 µM; IC50 [11]: 3.4 µM
25 | CC1(C)[N+]([O-])=c2ccc(C3OCCO3)cc2=[N+]1[O-] | 100% | 100% | 100% |  | 59% | 28% | Activity [12]: Active; IC50 [7]: 14 µM; Activity [9]: 50%; IC50 [10]: 22.7 µM; IC50 [11]: 20 µM
26 | CCOC(=O)c1ccc2[nH]c(C(=O)OCC)[n+]([O-])c2c1 | inactive | inactive | inactive |  |  | 50% | 
27 | CC1(C)[N+]([O-])=c2ccc(/C=N/O)cc2=[N+]1[O-] | 100% | 100% | 100% |  | 72% | 21% | Activity [12]: Active; Activity [13]: Not toxic; IC50 [7]: 11.8 µM; Activity [8]: Not toxic; Activity [9]: Not toxic; IC50 [10]: 12.5 µM; IC50 [11]: 14.5 µM
28 | CCOC(=O)COn1c(C)[n+]([O-])c2ccccc21 |  |  |  | 12% | 1% |  | 
29 | CC1(C)[N+]([O-])=c2ccc(/C=C/c3ccccc3)cc2=[N+]1[O-] |  |  |  |  | 100% |  | IC50 [7]: 5 µM; Activity [8]: < 50%; Activity [9]: Toxic; IC50 [10]: 3.4 µM; IC50 [11]: 6 µM

— ChEMBL document CHEMBL1147825, “2H-benzimidazole 1,3-dioxide derivatives: a new family of water-soluble anti-trypanosomatid agents” (J Med Chem, 2006)
